In ChEMBL document CHEMBL1817636, “Use of structure-based design to discover a potent, selective, in vivo active phosphodiesterase 10A inhibitor lead series for the treatment of schizophrenia” (J Med Chem, 2011):
pIC50: −log10 of the molar value. Active and inactive are the calls of the source. No cut-off for these calls is given here.

Assays:
[1] = target: T1, cAMP and cAMP-inhibited cGMP 3',5'-cyclic phosphodiesterase 10A (Rattus norvegicus, UniProt Q9QYJ6); assay: Inhibition of recombinant rat PDE10A expressed in Sf9 cells using [3H]cAMP after 30 mins by scintillation proximity assay
T1 sequence (Q9QYJ6 whole entry): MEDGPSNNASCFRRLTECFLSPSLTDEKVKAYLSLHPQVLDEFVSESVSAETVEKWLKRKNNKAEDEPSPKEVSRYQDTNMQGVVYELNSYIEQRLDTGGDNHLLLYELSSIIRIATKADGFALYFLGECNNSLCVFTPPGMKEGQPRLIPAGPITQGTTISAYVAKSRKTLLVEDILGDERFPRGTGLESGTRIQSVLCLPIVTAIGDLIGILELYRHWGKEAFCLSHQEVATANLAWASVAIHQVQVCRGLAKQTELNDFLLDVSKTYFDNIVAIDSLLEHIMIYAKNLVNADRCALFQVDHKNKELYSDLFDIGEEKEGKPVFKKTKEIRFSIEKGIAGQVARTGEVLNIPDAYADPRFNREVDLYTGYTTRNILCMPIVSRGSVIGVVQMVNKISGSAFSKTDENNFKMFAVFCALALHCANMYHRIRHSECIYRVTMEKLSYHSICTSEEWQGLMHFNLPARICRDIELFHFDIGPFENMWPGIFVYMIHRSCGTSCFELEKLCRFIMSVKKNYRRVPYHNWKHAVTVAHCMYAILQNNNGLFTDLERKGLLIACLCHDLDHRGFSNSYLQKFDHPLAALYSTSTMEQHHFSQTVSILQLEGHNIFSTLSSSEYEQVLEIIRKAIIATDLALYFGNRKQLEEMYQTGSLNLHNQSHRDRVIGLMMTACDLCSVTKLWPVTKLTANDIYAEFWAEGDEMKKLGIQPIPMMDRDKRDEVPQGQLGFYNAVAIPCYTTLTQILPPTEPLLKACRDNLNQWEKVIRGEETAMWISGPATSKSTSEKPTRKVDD
Summary of the method: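 Full-length rat PDE10A clone expressed in Sf9 cells; enzyme extracted in Tris/benzamidine/EDTA/sucrose/PMSF lysis buffer, pH 7.5. 30 min at room temperature, stopped with SPA beads, counted after 10–12 h.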

[2] = Selectivity ratio of IC50 for PDE3A to IC50 for rat PDE10A
[3] = target: T2, cGMP-inhibited 3',5'-cyclic phosphodiesterase 3A (Homo sapiens, UniProt Q14432); assay: Inhibition of PDE3A at 1 uM
T2 sequence (Q14432 whole entry): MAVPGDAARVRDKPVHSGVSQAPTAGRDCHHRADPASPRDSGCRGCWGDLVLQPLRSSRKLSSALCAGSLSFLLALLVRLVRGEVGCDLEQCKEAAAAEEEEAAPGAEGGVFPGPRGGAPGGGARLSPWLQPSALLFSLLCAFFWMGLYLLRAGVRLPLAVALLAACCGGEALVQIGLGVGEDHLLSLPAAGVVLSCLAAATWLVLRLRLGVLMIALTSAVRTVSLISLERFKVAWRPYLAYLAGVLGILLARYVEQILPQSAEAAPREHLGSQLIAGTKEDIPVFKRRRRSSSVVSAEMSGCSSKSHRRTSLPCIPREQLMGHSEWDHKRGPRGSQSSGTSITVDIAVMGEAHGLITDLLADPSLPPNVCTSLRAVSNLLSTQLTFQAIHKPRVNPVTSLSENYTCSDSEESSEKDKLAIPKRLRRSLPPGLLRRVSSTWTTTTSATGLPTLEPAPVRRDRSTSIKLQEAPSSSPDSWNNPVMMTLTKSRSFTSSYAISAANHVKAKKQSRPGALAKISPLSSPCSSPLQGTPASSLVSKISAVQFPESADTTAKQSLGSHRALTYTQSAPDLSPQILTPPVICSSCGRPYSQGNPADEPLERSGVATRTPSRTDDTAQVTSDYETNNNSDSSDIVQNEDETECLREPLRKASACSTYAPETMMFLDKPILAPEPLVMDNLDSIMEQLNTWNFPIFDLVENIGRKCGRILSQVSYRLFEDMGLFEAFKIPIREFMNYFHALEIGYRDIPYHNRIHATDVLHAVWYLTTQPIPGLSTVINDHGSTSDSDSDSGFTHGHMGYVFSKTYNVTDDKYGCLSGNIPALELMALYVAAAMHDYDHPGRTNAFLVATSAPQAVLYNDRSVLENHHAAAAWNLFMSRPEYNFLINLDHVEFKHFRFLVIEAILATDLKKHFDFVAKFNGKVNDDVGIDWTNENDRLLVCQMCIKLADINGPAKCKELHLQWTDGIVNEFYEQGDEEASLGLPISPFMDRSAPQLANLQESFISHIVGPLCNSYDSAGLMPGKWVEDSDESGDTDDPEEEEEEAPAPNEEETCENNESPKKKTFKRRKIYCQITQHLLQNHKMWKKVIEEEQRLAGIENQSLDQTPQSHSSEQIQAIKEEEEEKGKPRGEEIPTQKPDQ

[4] = Intrinsic clearance in human liver microsomes; format: ADME, Microsome
[5] = Intrinsic clearance in rat liver microsomes; format: ADME, Microsome
Mus musculus [6] = assay: Antipsychotic activity in CD1 mouse assessed as increase in striatal cGMP levels at 5.6 mg/kg, sc measured after 60 mins; format: functional, organism-based; design: dose 5.6 mg/kg
human MDR [7] = assay: Apparent permeability across apical to basolateral side in dog MDCK cells expressing human MDR; format: ADME, cell-based, Canis lupus familiaris; settings: MDCK-MDR1
Mus musculus [8] = assay: Antipsychotic activity in CD1 mouse assessed as increase in brain cGMP levels at 32 mg/kg, sc measured after 60 mins post dosing relative to control; format: functional; settings: route subcutaneous
Mus musculus [9] = assay: Antipsychotic activity in CD1 mouse assessed as increase in brain cGMP levels at 5.6 mg/kg, sc measured after 60 mins post dosing relative to control; format: functional; settings: route subcutaneous
[10] = Selectivity ratio IC50 for PDE4D to IC50 for rat PDE10A
[11] = Selectivity ratio IC50 for PDE2A to IC50 for rat PDE10A
[12] = Selectivity ratio IC50 for PDE5A to IC50 for rat PDE10A
[13] = Selectivity ratio IC50 for PDE6A to IC50 for rat PDE10A
[14] = Selectivity ratio IC50 for PDE1A to IC50 for rat PDE10A
[15] = Selectivity ratio IC50 for PDE7A to IC50 for rat PDE10A
human MDR [16] = assay: Efflux ratio of permeability from basolateral to apical side over apical to basolateral side in dog MDCK cells expressing human MDR; format: ADME, cell-based, Canis lupus familiaris; settings: MDCK-MDR1
[17] = Selectivity ratio IC50 for PDE8A to IC50 for rat PDE10A
[18] = Selectivity ratio IC50 for PDE9A to IC50 for rat PDE10A
[19] = Selectivity ratio IC50 for PDE11A to IC50 for rat PDE10A
[20] = target: T2, cGMP-inhibited 3',5'-cyclic phosphodiesterase 3A; assay: Inhibition of PDE3A
Mus musculus [21] = assay: Antipsychotic activity in sc dosed PDE10A-positive DBA1LAC/J mouse assessed as inhibition of conditioned avoidance response administered 30 mins prior testing; format: functional
Mus musculus [22] = assay: Antipsychotic activity in sc dosed PDE10A-knock out DBA1LAC/J mouse assessed as inhibition of conditioned avoidance response administered 30 mins prior testing; format: functional
Mus musculus [23] = assay: Antipsychotic activity in CD1 mouse assessed as increase in brain cGMP levels at 32 mg/kg, sc measured after 15 mins post dosing relative to control; format: functional; settings: route subcutaneous
Mus musculus [24] = assay: Antipsychotic activity in CD1 mouse assessed as increase in brain cGMP levels at 32 mg/kg, sc measured after 30 mins post dosing relative to control; format: functional; settings: route subcutaneous

With `COc1cc2ncnc(N3CCCC(c4ccccc4)C3)c2cc1OCc1ccccn1` (stereo not drawn) as the molecule, how does the pIC50 [1] read?
The pIC50 was under 5.49.

Which Ratio IC50 [2] does the source give for `COc1cc2ncnc(N3CCCC(c4ccccc4)C3)c2cc1OCCc1ccccn1` (racemic) here?
Its Ratio IC50 is over 5.

Which results are given for `COc1cc2ncnc(N3CCCC(c4ccccc4)C3)c2cc1OCCCc1nc2ccccc2n1C` (stereo not drawn)?
inhibition [3]: 11%; pIC50 [1]: 8.00

Which CLint scaled [4] does the source give for `COc1cc2cncnc2cc1OCCc1ccc2ccccc2n1` here?
Its CLint scaled is under 7 mL/min/kg.

What about the CLint scaled [5] of the same molecule?
Its CLint scaled is 183 mL/min/kg.

And the Activity (Mus musculus [6])?
The Activity was “inactive”.

What about the inhibition [3] of the same molecule?
Its inhibition is 51%.

And the Papp A→B (human MDR [7])?
Its Papp A→B is 3 ×10⁻⁶ cm/s.

With `COc1cc2ncnc(N3CCCC(c4ccccc4)C3)c2cc1OCCc1ccncc1` (stereo not drawn) as the molecule, how does the pIC50 [1] read?
The pIC50 was under 5.49.

Which CLint scaled [4] does the source give for `COc1cc2ncnc(N(C)C)c2cc1OCCc1ccc2ccccc2n1` here?
The CLint scaled was 178 mL/min/kg.

What about the Papp A→B (human MDR [7]) of the same molecule?
The Papp A→B was 19 ×10⁻⁶ cm/s.

What about the Activity (Mus musculus [8]) of the same molecule?
Its Activity is 268%.

What about the pIC50 [1] of the same molecule?
The pIC50 was 7.85.

What about the Activity (Mus musculus [9]) of the same molecule?
Its Activity is 34%.

Which results are given for `COc1cc2ncnc(N3CCCC(c4ccccc4)C3)c2cc1OCCc1ccc2ccccc2n1` (stereo not drawn)?
Ratio IC50 [10]: > 100; Ratio IC50 [11]: > 100; Ratio IC50 [12]: > 100; CLint scaled [4]: > 19 mL/min/kg; Ratio IC50 [13]: > 100; Ratio IC50 [14]: > 100; Ratio IC50 [15]: > 100; Ratio IC50 [2]: > 100; efflux ratio (human MDR [16]): > 10; Ratio IC50 [17]: > 100; Ratio IC50 [18]: > 100; Ratio IC50 [19]: > 100

With `COc1cc2ncnc(N3CCCC(c4ccccc4)C3)c2cc1OCc1cccnc1` (stereo not drawn) as the molecule, how does the pIC50 [1] read?
The pIC50 was under 5.49.

For `CCCOc1cc2c(N3CCCC(c4ccccc4)C3)ncnc2cc1OC` (stereo not drawn), which Ratio IC50 [2] is on record?
Its Ratio IC50 is under 0.1.

What about the pIC50 [20] of the same molecule?
Its pIC50 is 7.01.

What about the pIC50 [1] of the same molecule?
The pIC50 was 5.98.

With `COc1cc2ncnc(N3CCCC(c4ccccc4)C3)c2cc1OC` (racemic) as the molecule, how does the pIC50 [1] read?
The pIC50 was 6.84.

With `COc1cc2ncnc(N3CCCC(c4ccccc4)C3)c2cc1OCCc1ccccc1` (stereo not drawn) as the molecule, how does the pIC50 [1] read?
Its pIC50 is 5.78.

With `COc1cc2ncnc(N3CCCC(c4ccccc4)C3)c2cc1OCc1ccc2ccccc2n1` (stereo not drawn) as the molecule, how does the pIC50 [1] read?
The pIC50 was under 5.49.

Which CLint scaled [4] does the source give for `COc1cc2ncnc(N3CCCC(c4ccccc4)C3)c2cc1OC` (stereo not drawn) [listing 1 of 2 here] here?
Its CLint scaled is 13 mL/min/kg.

What about the pIC50 [20] of the same molecule?
The pIC50 was 8.07.

And the efflux ratio (human MDR [16])?
Its efflux ratio is 0.7.

With `COc1cc2ncnc(N3CCCC(c4ccccc4)C3)c2cc1OCCc1cccnc1` (stereo not drawn) as the molecule, how does the pIC50 [1] read?
The pIC50 was 5.63.

With `c1ccc2nc(CCOc3ccc4ccncc4c3)ccc2c1` as the molecule, how does the pIC50 [1] read?
Its pIC50 is 6.09.

With `COc1cc2ncnc(N3CCCC(c4ccccc4)C3)c2cc1OCc1ccncc1` (stereo not drawn) as the molecule, how does the pIC50 [1] read?
The pIC50 was under 5.49.

For `COc1cc2ncnc(N3CCCC(c4ccccc4)C3)c2cc1OC` (stereo not drawn) [listing 2 of 2 here], which Ratio IC50 [2] is on record?
Its Ratio IC50 is under 0.1.

With `COc1cc2ncnc(-c3cccnc3)c2cc1OCCc1ccc2ccccc2n1` as the molecule, how does the CLint scaled [4] read?
Its CLint scaled is under 8 mL/min/kg.

What about the Papp A→B (human MDR [7]) of the same molecule?
The Papp A→B was 0.4 ×10⁻⁶ cm/s.

And the ED50 (Mus musculus [21])?
The ED50 was 3.18 mg/kg.

What about the ED50 (Mus musculus [22]) of the same molecule?
Its ED50 is over 5.8 mg/kg.

And the pIC50 [1]?
The pIC50 was 8.30.

And the Activity (Mus musculus [9])?
Its Activity is 79%.

For `COc1cc2ncnc(N3CCCC(c4ccccc4)C3)c2cc1OCCc1ccccn1` (stereo not drawn), which inhibition [3] is on record?
The inhibition was 32%.

What does the source list for `COc1cc2ncn(C)c(=O)c2cc1OCCc1ccc2ccccc2n1`?
CLint scaled [4]: 93 mL/min/kg; Papp A→B (human MDR [7]): 18 ×10⁻⁶ cm/s; Activity (Mus musculus [23]): 129%; Activity (Mus musculus [24]): 79%; pIC50 [1]: 7.92
